How the values were obtained:
[1] = molecular target: T1, TRIM33 PHD-Bromo (Homo sapiens, UniProt Q9UPN9); experiment: ITC binding of H3; conditions: versus H3(1-28) (KD=0.46 μM)
T1 sequence (Q9UPN9 882-1087 limits assumed): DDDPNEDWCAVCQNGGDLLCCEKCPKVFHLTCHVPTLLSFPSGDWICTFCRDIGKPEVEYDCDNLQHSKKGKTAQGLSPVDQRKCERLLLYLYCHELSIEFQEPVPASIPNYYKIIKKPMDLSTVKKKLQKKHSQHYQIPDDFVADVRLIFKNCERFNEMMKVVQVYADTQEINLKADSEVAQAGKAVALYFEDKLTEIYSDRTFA

[2] = test system: histone H3 modified residues at Gsc and Mixl1 promoters; experiment: ChIP of histone H3 marks at Gsc and Mixl1 promoters; type: cell-based, mouse; conditions: activin
Outline: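 Histone-mark ChIP used day-2.5 mESC embryoid bodies treated with activin A (50 ng/ml) or SB431542 (10 μM). Cells were fixed with 1% formaldehyde (37 °C, 10 min) and quenched with glycine. Antibodies recognised modified H3 residues; protein A/G beads alone served as negative controls. Mono-nucleosome templates came from micrococcal nuclease digestion. Absolute qRT-PCR, percent of input. Mean ± S.D. of quadruplicates, ≥3 experiments.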

[3] = test system: Smad4-Smad2/3 complex in mESCs; experiment: Smad2/3 co-immunoprecipitation, Smad4-Smad2/3 complex formation; type: cell-based, mouse
[4] = test system: activin responsive genes in EBs; experiment: Genome-wide transcriptomic analysis; type: cell-based, mouse; conditions: >3 fold change
[5] = test system: TRIM33-Smad2/3 complex in mESCs; experiment: Smad2/3 co-immunoprecipitation, TRIM33-Smad2/3 complex formation; type: cell-based, mouse
[6] = test system: Smad4 at Gsc and Mixl1 promoters; experiment: ChIP of Smad4 at Gsc / Mixl1 promoters; type: cell-based, mouse; conditions: EBs day 2.5, activin 2 h
Outline: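 Wild-type, shRNA Trim33-depleted or TRIM33-reconstituted mESCs formed EBs for 2.5 days, then 2 h with activin A (50 ng/ml) or SB431542 (10 μM). Cells were crosslinked in 1% formaldehyde at 37 °C for 10 min and quenched in 0.125 M glycine. Anti-Smad4 ChIP was read by absolute qPCR of Gsc (−0.4 kb) and Mixl1 (−0.5/−0.2 kb) as % input. Mean ± S.D. of quadruplicates, three experiments.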

[7] = test system: RNA Pol II at Gsc and Mixl1 promoters; experiment: ChIP of RNA Pol II at Gsc and Mixl1 promoters; type: cell-based, mouse; conditions: Gsc -0.1 kb, Mixl1 -0.2 kb, EBs day 2.5, activin 2 h
Outline: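 Mouse ESC embryoid bodies at day 2.5 (wild type or Trim33-null) received activin or SB431542 for 2 h. ChIP used anti-RNA Pol II. qRT-PCR read Gsc −0.1 kb and Mixl1 −0.2 kb as percent of input. Mean ± S.D. of quadruplicates, two independent experiments.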

[8] = test system: Gsc, Mixl1, Smad7, Skil, SerpinE1, Lefty1 expression in mESCs; experiment: qRT-PCR of activin/nodal target genes in mESCs / embryoid bodies; type: cell-based, mouse
Outline: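 E14Tg2a.IV mESCs were kept feeder-free with LIF; Trim33-null lines were kept on MEFs. Variants were Trim33 knockdown by lentiviral shRNA, Smad2/3-depleted, Smad4-null, or reconstituted with TRIM33 constructs. Embryoid bodies formed for 2.5 days, then received activin A (50 ng/ml) or SB431542 (10 μM) for 2 h. Total RNA went to qRT-PCR. Mean ± S.D. of quadruplicates, three independent experiments.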

[9] = test system: HP1γ at Gsc and Mixl1 promoters; experiment: ChIP of HP1γ at Gsc and Mixl1 promoters; type: cell-based, mouse; conditions: wild type and Trim33-null EBs day 2.5, activin 2 h
Outline: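 Mouse E14Tg2a.IV ESCs (feeder-free, LIF) and Trim33-null ESCs (C57Bl/6J, on MEFs) formed EBs for 2.5 days, then got activin or SB for 2 h. HP1γ or no-antibody ChIP used a kit. Absolute qPCR covered Gsc −2.3 kb and Mixl1 −0.2/−0.5 kb, as % input. Mean ± S.D. of quadruplicates.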

[10] = test system: TRIM33 at Gsc and Mixl1 promoters; experiment: ChIP of TRIM33 at Gsc / Mixl1 promoters; type: cell-based, mouse
Outline: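 EBs (day 2.5) came from wild-type, Trim33-depleted, Smad2/3-depleted or Smad4-null mESCs. They were given activin A (50 ng/ml) or SB431542 (10 μM) for 2 h. Formaldehyde crosslinking (1%, 37 °C, 10 min) was quenched with glycine. Anti-TRIM33 ChIP used a kit, with absolute qPCR of Gsc/Mixl1 promoter regions reported as % input. Mean ± S.D. of quadruplicates, at least three experiments.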

[11] = test system: HaCaT keratinocytes; experiment: TGF-β gene responses in HaCaT; type: cell-based, human; conditions: qRT-PCR
[12] = test system: MDA-MB-231 breast carcinoma cells; conditions: and our unpublished work, ref Gomis et al., 2006; cited from earlier work
[13] = test system: HaCaT keratinocytes; conditions: and our unpublished work, ref Gomis et al., 2006; cited from earlier work
[14] = test system: MDA-MB-231 cells; experiment: Luciferase reporter, repeats of Smad binding element; type: cell-based, human; conditions: SBE repeats
[15] = test system: MDA-MB-231 breast carcinoma cells; experiment: TGF-β gene responses in MDA-MB-231; type: cell-based, human; conditions: qRT-PCR, MDA-MB-231, TRIM33 depletion
[16] = test system: HaCaT cells; experiment: Luciferase reporter, SERPINE1; type: cell-based, human; conditions: SERPINE1 (PAI1) element

For “H3(1-28) acetylation of K18: H3(1-28) with acetylation of K18”, which “enhancement of binding relative to H3(1-28)” value [1] is on record?
Its value is 2.3 fold.

Which “level of H3K18ac” value ([2]; TRIM33 binding regions and throughout Gsc and Mixl1 promoters) does the source give for “activin: recombinant activin A (R&D Systems), ligand sharing receptors with nodal” here?
Its value is “rapid, marked increase in the level of H3K18ac”.

And the “levels of H3K14ac and H3K23ac” value [2]?
The value was “increased by activin”.

And the “level of H3K9me3” value ([2]; throughout these regions of Gsc and Mixl1 promoters)?
The value was “did not affect the level of H3K9me3”.

And the “formation of Smad4-Smad2/3 complex on TRIM33 depletion” value ([3]; TRIM33 shRNA or knock-out mESCs)?
The value was “did not inhibit the formation of the Smad4-Smad2/3 complex”.

And the “t1/2 of Smad4-Smad2/3 complex formation” value ([3]; mESCs, activin A 50 ng/ml)?
Its value is ~30 min.

What about the “total activin gene responses” value ([4]; p<0.05) of the same compound?
Its value is 407 responses.

And the “activin gene responses requiring both Smad4 and TRIM33” value ([4]; p<0.05, of 407 responses)?
The value was 333 responses.

And the “formation of TRIM33-Smad2/3 complex, Smad4 requirement” value ([5]; Smad4-null mESCs)?
The value was “did not require Smad4”.

And the “t1/2 of TRIM33-Smad2/3 complex formation” value ([5]; mESCs, activin A 50 ng/ml)?
Its value is ~30 min.

What about the “Smad4 ChIP binding, Gsc” value [6] of the same compound?
The value was “Activin-dependent binding of Smad4 occurred only at the ARE”.

What about the “level of Pol II binding to initiator region” value [7] of the same compound?
The value was “increase in the level of Pol II binding”.

What about the responsiveness to activin ([8]; Cripto/cryptic-depleted cells) of the same compound?
Its responsiveness to activin is “remained responsive to activin”.

And the “induction of Gsc, Mixl1, Smad7” value ([8]; RNAi-mediated depletion of TRIM33, EB 2.5 days, activin 2 h)?
The value was “strongly blunted the induction of Gsc and Mixl1 but not that of Smad7”.

And the “Gsc, Mixl1 and Smad7 responses to added activin” value ([8]; Smad4-null or Smad2/3-depleted mESCs, EB 2.5 days, 2 h)?
Its value is “lacked Gsc, Mixl1 and Smad7 responses”.

And the “Gsc and Mixl1 responses” value ([8]; TRIM33-depleted cells reconstituted with shRNA-insensitive TRIM33 vector)?
The value was “restored the Gsc and Mixl1 responses”.

What about the “expression of Smad7, Skil and SerpinE1” value ([8]; Trim33-null ESC lines, activin) of the same compound?
The value was “stimulated the expression of the common Smad2/3 target genes”.

And the “Lefty1 induction by activin” value ([8]; Trim33-null mESCs, Smad4-null mESCs depleted of TRIM33)?
Its value is “blunted”.

What about the “expression of Gsc and Mixl1” value ([8]; two independent Trim33-null ESC lines, activin) of the same compound?
Its value is “failed to stimulate the expression of Gsc and Mixl1”.

And the “HP1γ binding to TRIM33 target regions” value [9]?
The value was “inhibited by activin addition in a TRIM33-dependent manner”.

What about the “TRIM33 ChIP binding, Mixl1” value ([10]; EBs day 2.5, activin 2 h) of the same compound?
The value was “Activin-dependent binding of TRIM33 occurred near the Mixl1 ARE”.

What about the “activin-dependent TRIM33 binding on Smad2/3 depletion, Mixl1” value ([10]; depletion of Smad2/3) of the same compound?
The value was “inhibited the activin-dependent binding of TRIM33”.

And the “activin-induced TRIM33 binding, effect of Smad4” value ([10]; wild-type versus Smad4-null ESCs)?
Its value is “enhanced the activin-induced binding of TRIM33 to its sites”.

Which “TGF-β response of SMAD7, SKIL and SERPINE1 on TRIM33 depletion” value [11] does the source give for TGF-β here?
The value was “did not significantly alter the TGF-β response”.

What about the “most TGF-β responses on RNAi depletion of Smad2/3 and Smad4 or TRIM33” value [12] of the same compound?
The value was “inhibited by RNAi-mediated depletion of Smad2/3 and Smad4, but not by depletion of TRIM33”.

What about the “most TGF-β responses on RNAi depletion of Smad2/3 and Smad4 or TRIM33” value [13] of the same compound?
Its value is “inhibited by RNAi-mediated depletion of Smad2/3 and Smad4, but not by depletion of TRIM33”.

What about the “reporter response on TRIM33 depletion” value [14] of the same compound?
The value was “increased the activity of these constructs”.

What about the “TGF-β response of SMAD7, SKIL and SERPINE1 on TRIM33 depletion” value [15] of the same compound?
The value was “did not significantly alter the TGF-β response”.

And the “reporter response on TRIM33 depletion” value [16]?
Its value is “increased the activity of these constructs”.

Which “sensitivity of endogenous nodal-like factor responses to SB431542” value ([8]; mESC EBs, SB431542 10 μM) does the source give for `NC(=O)c1ccc(-c2nc(-c3ccc4c(c3)OCO4)c(-c3ccccn3)[nH]2)cc1` [SB431542, reference compound] here?
The value was “SB431542-sensitive”.

Source: article PMC3582033 (Cell, 2011)
